Experimental data published in ChEMBL document CHEMBL1155477, “Benzothiophene containing Rho kinase inhibitors: Efficacy in an animal model of glaucoma” (Bioorg Med Chem Lett, 2010).
Values after ≈ are worked out from the molar mass of the structure shown. Values belong to the molecule of their own block, whether it stands above or below them. Active and inactive are the calls of the source. The calls are words filed in the database; no cut-off is given here.

Key:
[1] = target: T1, Rho-associated protein kinase 1 (Homo sapiens, UniProt Q13464); test: Inhibition of ROCK1 assessed as ATP cunsumption
Target sequence in this assay (Q13464 whole entry): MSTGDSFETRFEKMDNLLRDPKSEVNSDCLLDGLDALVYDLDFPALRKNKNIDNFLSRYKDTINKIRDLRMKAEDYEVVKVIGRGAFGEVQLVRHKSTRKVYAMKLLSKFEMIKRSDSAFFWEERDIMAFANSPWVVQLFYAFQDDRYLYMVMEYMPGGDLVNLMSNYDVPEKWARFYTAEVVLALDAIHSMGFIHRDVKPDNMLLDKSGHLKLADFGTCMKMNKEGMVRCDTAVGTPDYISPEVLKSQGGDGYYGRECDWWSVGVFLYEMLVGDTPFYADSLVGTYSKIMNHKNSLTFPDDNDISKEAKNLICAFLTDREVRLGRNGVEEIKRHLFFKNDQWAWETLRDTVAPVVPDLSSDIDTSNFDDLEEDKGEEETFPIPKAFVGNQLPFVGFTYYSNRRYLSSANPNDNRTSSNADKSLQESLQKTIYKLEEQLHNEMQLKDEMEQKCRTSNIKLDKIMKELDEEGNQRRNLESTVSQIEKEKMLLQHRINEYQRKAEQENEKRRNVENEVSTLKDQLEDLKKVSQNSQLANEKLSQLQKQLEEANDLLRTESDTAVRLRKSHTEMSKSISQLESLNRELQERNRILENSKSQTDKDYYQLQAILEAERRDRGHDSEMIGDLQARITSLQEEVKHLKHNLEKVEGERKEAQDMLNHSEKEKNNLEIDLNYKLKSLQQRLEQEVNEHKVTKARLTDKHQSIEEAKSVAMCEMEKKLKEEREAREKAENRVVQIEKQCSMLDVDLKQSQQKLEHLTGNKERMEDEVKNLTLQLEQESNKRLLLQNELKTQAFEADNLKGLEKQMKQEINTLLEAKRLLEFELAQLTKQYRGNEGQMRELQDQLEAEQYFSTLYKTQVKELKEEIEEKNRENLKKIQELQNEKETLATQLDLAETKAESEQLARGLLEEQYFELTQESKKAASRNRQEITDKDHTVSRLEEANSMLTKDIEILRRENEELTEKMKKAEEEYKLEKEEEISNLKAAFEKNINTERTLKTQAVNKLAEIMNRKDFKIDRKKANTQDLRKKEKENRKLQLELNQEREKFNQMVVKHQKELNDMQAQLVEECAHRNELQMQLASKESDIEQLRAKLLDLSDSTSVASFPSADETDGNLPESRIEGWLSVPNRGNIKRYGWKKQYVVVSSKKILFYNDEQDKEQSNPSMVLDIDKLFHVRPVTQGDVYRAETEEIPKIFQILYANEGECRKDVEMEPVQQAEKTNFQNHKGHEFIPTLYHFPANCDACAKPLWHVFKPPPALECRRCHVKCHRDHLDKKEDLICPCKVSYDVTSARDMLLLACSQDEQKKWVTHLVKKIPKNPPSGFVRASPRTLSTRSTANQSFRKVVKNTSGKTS

[2] = target: T1, Rho-associated protein kinase 1; test: Inhibition of ROCK1 assessed as ATP cunsumption at 96 uM
Method in brief: (§1)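 ROCK1 enzyme reaction in 20 mM Tris-HCl pH 7.5, 10 mM MgCl2, 0.4 mM CaCl2, 0.15 mM EGTA, 0.1 mg/ml BSA. Compounds are run as an 11-point half-log series (final top 96 µM, 1% DMSO, 2–4 replicate wells) for 2 h at 30 °C. Readout is Easylite luminescence, normalized to DMSO and HMN-1152 controls. Values are means of ≥2 independent experiments.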
Target sequence in this assay (Q13464 2-1354 limits assumed): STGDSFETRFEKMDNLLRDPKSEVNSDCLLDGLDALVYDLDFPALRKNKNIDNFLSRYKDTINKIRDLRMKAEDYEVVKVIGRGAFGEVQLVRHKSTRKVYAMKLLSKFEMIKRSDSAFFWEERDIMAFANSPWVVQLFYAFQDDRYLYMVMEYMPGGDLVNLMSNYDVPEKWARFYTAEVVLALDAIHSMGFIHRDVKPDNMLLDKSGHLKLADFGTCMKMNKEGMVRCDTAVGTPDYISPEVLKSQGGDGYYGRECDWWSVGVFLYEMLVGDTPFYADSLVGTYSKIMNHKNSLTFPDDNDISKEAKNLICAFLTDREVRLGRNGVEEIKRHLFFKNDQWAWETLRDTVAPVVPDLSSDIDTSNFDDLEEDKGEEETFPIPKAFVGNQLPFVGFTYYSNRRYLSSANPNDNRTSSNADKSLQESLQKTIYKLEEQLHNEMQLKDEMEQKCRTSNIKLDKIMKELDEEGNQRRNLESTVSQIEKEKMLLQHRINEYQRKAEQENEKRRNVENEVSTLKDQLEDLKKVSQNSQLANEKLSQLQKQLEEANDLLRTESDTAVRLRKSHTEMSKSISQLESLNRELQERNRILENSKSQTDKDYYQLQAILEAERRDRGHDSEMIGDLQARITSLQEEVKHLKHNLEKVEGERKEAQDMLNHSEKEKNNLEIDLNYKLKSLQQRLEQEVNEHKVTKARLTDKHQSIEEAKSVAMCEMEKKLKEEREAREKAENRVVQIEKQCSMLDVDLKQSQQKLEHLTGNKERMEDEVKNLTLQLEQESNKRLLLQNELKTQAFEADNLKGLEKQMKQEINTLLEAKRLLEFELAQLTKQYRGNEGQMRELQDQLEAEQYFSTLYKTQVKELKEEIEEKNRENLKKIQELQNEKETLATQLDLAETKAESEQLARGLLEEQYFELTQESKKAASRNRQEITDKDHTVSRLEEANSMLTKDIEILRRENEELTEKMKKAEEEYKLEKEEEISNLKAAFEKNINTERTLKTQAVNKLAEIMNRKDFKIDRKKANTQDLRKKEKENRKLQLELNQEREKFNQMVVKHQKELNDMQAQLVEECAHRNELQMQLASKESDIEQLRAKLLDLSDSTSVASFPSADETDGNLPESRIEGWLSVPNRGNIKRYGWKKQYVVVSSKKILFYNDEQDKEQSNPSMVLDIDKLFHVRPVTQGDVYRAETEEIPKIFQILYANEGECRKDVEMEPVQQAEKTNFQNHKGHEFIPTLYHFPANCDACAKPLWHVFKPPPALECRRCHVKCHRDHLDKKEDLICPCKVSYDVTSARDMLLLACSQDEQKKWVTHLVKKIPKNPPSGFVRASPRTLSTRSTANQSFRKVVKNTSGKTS

[3] = target: T1, Rho-associated protein kinase 1; test: Inhibition of ROCK1 in human GTM3 cells up to 10 uM by impedance assay; format: cell-based
Target sequence in this assay (Q13464 2-1354 limits assumed): as above

[4] = target: T1, Rho-associated protein kinase 1; test: Inhibition of ROCK1 assessed as ATP cunsumption relative to control; method in brief: as §1
Target sequence in this assay (Q13464 2-1354 limits assumed): as above

[5] = Aqueous solubility of the compound; format: physicochemical; settings: water (aqueous)
[6] = target: Aurora kinase B (Homo sapiens) (UniProt Q96GD4); test: Inhibition of aurora B at 10 uM
Chain of Aurora kinase B (Homo sapiens) (Q96GD4 whole entry): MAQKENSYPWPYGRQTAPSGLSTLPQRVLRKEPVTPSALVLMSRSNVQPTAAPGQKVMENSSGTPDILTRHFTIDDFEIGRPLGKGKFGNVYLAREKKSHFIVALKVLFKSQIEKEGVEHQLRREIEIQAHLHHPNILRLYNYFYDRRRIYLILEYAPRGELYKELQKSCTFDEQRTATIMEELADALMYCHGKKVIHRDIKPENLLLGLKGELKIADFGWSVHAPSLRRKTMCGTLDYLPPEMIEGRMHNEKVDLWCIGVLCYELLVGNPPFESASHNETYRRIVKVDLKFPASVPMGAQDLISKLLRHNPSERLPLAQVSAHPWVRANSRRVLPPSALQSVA
Method in brief: (§2)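 Single-concentration screen at 10 µM in functional assays of a commercial kinase panel; percent inhibition reported when at least 50%.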

[7] = target: Ribosomal protein S6 kinase alpha-5 (Homo sapiens) (UniProt O75582); test: Inhibition of MSK1 at 10 uM; method in brief: as §2
[8] = target: Ribosomal protein S6 kinase beta-1 (Homo sapiens) (UniProt P23443); test: Inhibition of p70S6K at 10 uM; method in brief: as §2
Chain of Ribosomal protein S6 kinase beta-1 (Homo sapiens) (P23443 whole entry, looked up): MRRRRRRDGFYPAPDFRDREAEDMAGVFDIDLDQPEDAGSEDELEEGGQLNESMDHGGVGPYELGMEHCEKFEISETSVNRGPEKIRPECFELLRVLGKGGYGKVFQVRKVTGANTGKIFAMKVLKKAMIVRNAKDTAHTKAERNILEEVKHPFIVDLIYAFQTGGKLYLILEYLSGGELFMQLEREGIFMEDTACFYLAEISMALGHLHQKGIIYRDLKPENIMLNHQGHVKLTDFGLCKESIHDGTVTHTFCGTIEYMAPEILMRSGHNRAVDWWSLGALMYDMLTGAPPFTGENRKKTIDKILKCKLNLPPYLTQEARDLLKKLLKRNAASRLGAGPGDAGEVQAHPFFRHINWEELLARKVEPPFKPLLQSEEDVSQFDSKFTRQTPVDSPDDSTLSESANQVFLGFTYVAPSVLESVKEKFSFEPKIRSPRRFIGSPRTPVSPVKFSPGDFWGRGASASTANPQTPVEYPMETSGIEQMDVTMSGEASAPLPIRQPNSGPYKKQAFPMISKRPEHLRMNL

[9] = Inhibition of PKA at 10 uM
[10] = target: Serine/threonine-protein kinase N1 (Homo sapiens) (UniProt Q16512); test: Inhibition of PKN1 at 10 uM; method in brief: as §2
Chain of Serine/threonine-protein kinase N1 (Homo sapiens) (Q16512 2-942 limits assumed): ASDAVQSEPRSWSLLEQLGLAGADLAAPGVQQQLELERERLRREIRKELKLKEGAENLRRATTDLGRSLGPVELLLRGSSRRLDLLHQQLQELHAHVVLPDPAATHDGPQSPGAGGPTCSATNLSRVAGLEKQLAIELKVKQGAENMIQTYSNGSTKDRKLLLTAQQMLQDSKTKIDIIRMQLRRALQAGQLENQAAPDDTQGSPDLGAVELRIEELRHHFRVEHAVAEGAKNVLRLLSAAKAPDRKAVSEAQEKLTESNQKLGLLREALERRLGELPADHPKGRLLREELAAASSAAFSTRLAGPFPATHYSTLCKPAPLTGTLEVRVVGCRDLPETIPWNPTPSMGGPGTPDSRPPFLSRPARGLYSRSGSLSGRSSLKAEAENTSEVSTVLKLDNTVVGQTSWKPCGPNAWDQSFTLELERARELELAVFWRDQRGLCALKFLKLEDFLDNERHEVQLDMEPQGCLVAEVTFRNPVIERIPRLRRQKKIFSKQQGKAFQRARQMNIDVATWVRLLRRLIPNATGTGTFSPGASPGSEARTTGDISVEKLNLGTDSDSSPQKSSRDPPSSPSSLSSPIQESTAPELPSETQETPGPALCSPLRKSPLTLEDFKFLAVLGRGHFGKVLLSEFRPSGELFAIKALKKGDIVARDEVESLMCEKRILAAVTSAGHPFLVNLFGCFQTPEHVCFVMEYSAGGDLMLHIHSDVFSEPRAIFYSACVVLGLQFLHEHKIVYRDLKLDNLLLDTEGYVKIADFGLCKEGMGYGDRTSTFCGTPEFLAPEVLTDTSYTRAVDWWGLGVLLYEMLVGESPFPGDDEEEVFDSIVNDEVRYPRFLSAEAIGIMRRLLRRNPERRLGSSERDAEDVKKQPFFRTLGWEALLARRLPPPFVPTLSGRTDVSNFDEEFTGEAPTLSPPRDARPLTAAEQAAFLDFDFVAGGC

[11] = target: T2, Serine/threonine-protein kinase Sgk1 (Homo sapiens) (UniProt O00141); test: Inhibition of SGk1 at 10 uM; method in brief: as §2
T2 sequence (whole entry): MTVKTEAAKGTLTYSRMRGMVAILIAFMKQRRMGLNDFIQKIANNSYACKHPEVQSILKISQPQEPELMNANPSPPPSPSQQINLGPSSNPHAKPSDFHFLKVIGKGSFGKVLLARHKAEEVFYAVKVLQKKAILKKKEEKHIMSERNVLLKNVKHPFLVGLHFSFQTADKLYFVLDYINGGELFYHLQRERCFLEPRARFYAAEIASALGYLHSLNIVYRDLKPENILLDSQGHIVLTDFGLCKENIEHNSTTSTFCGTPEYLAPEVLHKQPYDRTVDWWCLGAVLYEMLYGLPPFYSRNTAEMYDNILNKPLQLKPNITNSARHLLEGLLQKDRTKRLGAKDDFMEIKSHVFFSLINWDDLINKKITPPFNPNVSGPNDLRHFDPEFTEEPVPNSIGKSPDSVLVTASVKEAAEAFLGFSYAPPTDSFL

[12] = Cytotoxicity against human GTM3 cells up to 30 uM after 24 hrs; format: cell-based; settings: gtm3, 24 h
[13] = target: T1, Rho-associated protein kinase 1; test: Inhibition of ROCK1 assessed as ATP cunsumption at 96 uM relative to control; method in brief: as §1
Target sequence in this assay (Q13464 2-1354 limits assumed): as the sequence (Q13464 2-1354 limits assumed) above

GTM3 [14] = test: Change in cellular morphology of human GTM3 cells assessed as decrease in vinculin staining density by immunofluorescence relative to control; format: functional, cell-based
Method in brief: (§3)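 GTM-3 cells plated on glass coverslips one day before use, exposed to compound or DMSO control for 3 h, fixed in 2% paraformaldehyde in PBS 10 min at rt, then indirect immunofluorescence with anti-vinculin mAb and Alexa-488 anti-mouse F(ab')2 secondary; vinculin staining density and intensity compared with DMSO-treated cells.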

GTM3 [15] = test: Change in cellular morphology of human GTM3 cells assessed as decrease in vinculin staining intensity by immunofluorescence relative to control; format: functional, cell-based; method in brief: as §3
Cynomolgus monkey [16] = test: Reduction of intraocular pressure in laser-induced ocular hypertensive cynomolgus monkey at 250 ug/eye after 1 hr; format: functional, Macaca fascicularis; parameters: scale not given: the % may be the effect or the level left
Cynomolgus monkey [17] = test: Reduction of intraocular pressure in laser-induced ocular hypertensive cynomolgus monkey at 250 ug/eye after 3 hrs; format: functional, Macaca fascicularis; parameters: scale not given: the % may be the effect or the level left
Cynomolgus monkey [18] = test: Reduction of intraocular pressure in laser-induced ocular hypertensive cynomolgus monkey at 250 ug/eye after 6 hrs; format: functional, Macaca fascicularis; parameters: scale not given: the % may be the effect or the level left
Cynomolgus monkey [19] = test: Reduction of intraocular pressure in ocular hypertensive cynomolgus monkey at 250 ug/eye after 1 hr; format: functional, Macaca fascicularis; parameters: scale not given: the % may be the effect or the level left
Cynomolgus monkey [20] = test: Reduction of intraocular pressure in ocular hypertensive cynomolgus monkey at 250 ug/eye after 3 hrs; format: functional, Macaca fascicularis; parameters: scale not given: the % may be the effect or the level left
Cynomolgus monkey [21] = test: Reduction of intraocular pressure in ocular hypertensive cynomolgus monkey at 250 ug/eye after 6 hrs; format: functional, Macaca fascicularis; parameters: scale not given: the % may be the effect or the level left

Compound: Cc1c(-c2ccnc(N(C)C)n2)sc2ccc(Cl)cc12
IC50 [1]: > 100000 nM
Activity [2]: inactive
inhibition [3]: inactive

Compound: CCC(N)c1ccc2sc(-c3ccnc(N)n3)c(C)c2c1 (racemic)
IC50 [1]: 140 nM

Compound: Cc1c(-c2ccnc(N)n2)sc2ccc(Cc3cccc(O)c3)cc12
IC50 [1]: 20 nM
inhibition [6]: 82%
inhibition [7]: 94%
inhibition [8]: 55%
inhibition [9]: 67%
inhibition [10]: 53%
inhibition [11]: 61%
solubility [5]: 10 µM (≈ 3.47 µg/mL)

Compound: Cc1c(-c2ccnc(N)n2)sc2ccccc12
IC50 [1]: 2900 nM

Compound: Cc1c(-c2ccnc(N)n2)sc2ccc(CN)cc12
IC50 [1]: 2200 nM

Compound: COc1ccc(C(N)c2ccc3sc(-c4ccnc(N)n4)c(C)c3c2)cc1 (racemic)
IC50 [1]: 90 nM
Emax [4]: 56%

Compound: Cc1c(-c2c[nH]c3ncccc23)sc2ccc(Cl)cc12
IC50 [1]: > 10000 nM
inhibition [3]: inactive

Compound: C[C@@H](N)c1ccc(C(=O)Nc2ccnc3[nH]ccc23)cc1 [Y-39983]
Activity [12]: Non-toxic

Compound: COc1cccc(C(N)c2ccc3sc(-c4ccnc(N)n4)c(C)c3c2)c1 (racemic)
IC50 [1]: 20 nM
Emax [4]: 46%

Compound: Cc1c(-c2ccnc(N)n2)sc2ccc(-c3ccccc3)cc12
IC50 [1]: 4200 nM
Emax [13]: 35%

Compound: Cc1cncc2cccc(S(=O)(=O)N3CCCNCC3C)c12 (stereo not drawn)
Activity (GTM3 [14]): Active
Activity (GTM3 [15]): Active

Compound: Cc1c(-c2ccnc(N)n2)sc2ccc(C(N)C(C)C)cc12 (racemic)
IC50 [1]: 60 nM

Compound: COC(=O)c1cccc(Cc2ccc3sc(-c4ccnc(N)n4)c(C)c3c2)c1
IC50 [1]: 10000 nM

Compound: COc1ccc(Cc2ccc3sc(-c4ccnc(N)n4)c(C)c3c2)cc1
IC50 [1]: 7200 nM

Compound: Cc1c(-c2ccnc(N)n2)sc2ccc(C(N)CC(C)C)cc12 (racemic)
IC50 [1]: 30 nM

Compound: Cc1c(-c2ccnc(N)n2)sc2ccc(Cc3cccc(C(=O)O)c3)cc12
IC50 [1]: 60 nM

Compound: Cc1c(-c2ccnc(N)n2)sc2ccc(C(N)c3ccccc3)cc12 (racemic)
IC50 [1]: 20 nM

Compound: Cc1c(-c2ccnc(N)n2)sc2ccc(Cl)cc12
IC50 [1]: 1500 nM
inhibition [3]: inactive

Continued, in another order:

IC50 [1]: 50 nM
Emax [4]: 67%
Compound: Cc1cccc(C(N)c2ccc3sc(-c4ccnc(N)n4)c(C)c3c2)c1 (racemic)

IC50 [1]: 230 nM
solubility [5]: 40 µM (≈ 14.5 µg/mL)
Compound: COc1cccc(Cc2ccc3sc(-c4ccnc(N)n4)c(C)c3c2)c1

IC50 [1]: 28000 nM
inhibition [3]: inactive
Compound: Cc1c(-c2ccncc2)sc2ccc(Cl)cc12

solubility [5]: 30 µM (≈ 10.5 µg/mL)
Compound: Cc1c(-c2ccnc(N)n2)sc2ccc(Nc3cccc(O)c3)cc12

IC50 [1]: 13000 nM
inhibition [3]: inactive
Compound: Cc1c(-c2cc(N)ncn2)sc2ccc(Cl)cc12

IC50 [1]: 9700 nM
Compound: COc1ccccc1Cc1ccc2sc(-c3ccnc(N)n3)c(C)c2c1

IC50 [1]: 7100 nM
inhibition [3]: inactive
Compound: Cc1c(-c2ccnc3[nH]ccc23)sc2ccc(Cl)cc12

IC50 [1]: 20 nM
Compound: CCCC(N)c1ccc2sc(-c3ccnc(N)n3)c(C)c2c1 (racemic)
Activity (Cynomolgus monkey [16]): -19.6%
Activity (Cynomolgus monkey [17]): -24.1%
Activity (Cynomolgus monkey [18]): -26%
Activity (Cynomolgus monkey [19]): -20%
Activity (Cynomolgus monkey [20]): -13.9%
Activity (Cynomolgus monkey [21]): -12%

IC50 [1]: 400 nM
Compound: Cc1c(-c2ccnc(N)n2)sc2ccc(C(C)N)cc12 (racemic)

IC50 [1]: 8600 nM
Compound: Cc1c(-c2ccnc(N)n2)sc2ccc(Cc3cccc(C(F)(F)F)c3)cc12

IC50 [1]: 30 nM
Compound: Cc1c(-c2ccnc(N)n2)sc2ccc(C(N)c3cccc(Cl)c3)cc12 (racemic)

IC50 [1]: 8300 nM
Emax [4]: 44%
inhibition [3]: inactive
Compound: Cc1c(-c2ccnc(N)c2)sc2ccc(Cl)cc12

IC50 [1]: 38000 nM
Compound: O=S(=O)(c1cccc2c(I)cccc12)N1CCCNCC1

IC50 [1]: 580 nM
Compound: Cc1c(-c2ccnc(N)n2)sc2ccc(Cc3ccccc3)cc12

IC50 [1]: 1200 nM
Emax [4]: 17%
inhibition [3]: inactive
Compound: CNc1nccc(-c2sc3ccc(Cl)cc3c2C)n1
